The test system of one experiment is MDA-MB-468. Put plainly: Anti-proliferative activity against human MDA-MB-468 cells assessed as cell growth inhibition measured after 5 days incubation by CCK-8 assay. In kind it is functional, cell-based. The settings on record: MDA-MB-468, 120 h. The method in brief: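 Cells plated at 3,000–10,000 per well and exposed to serial dilutions for 5 days at 37 °C. CCK-8 (1x) was added for 2–4 h, with absorbance read at 450 nm against a 690 nm reference. IC50 was taken from curve fits. Leukemia lines were grown in RPMI-1640, K562 in IMDM and MDA-MB-468 in DMEM, all with 10 % FBS. Values are means ± SD of two biological experiments (three for BT549 and MDA-MB-468).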
(Formazan colour is commonly taken as a measure of viable cells.)

Experiment [1] deals with T1, von Hippel-Lindau disease tumor suppressor/Histone-lysine N-methyltransferase EZH2 (Homo sapiens, UniProt Q15910+P40337). In words: PROTAC activity at VHL/EZH2 degradation in human RS4-11 cells assessed as protein degradation at 0.3 uM measured after 24 hrs by Western blot analysis. It is filed as cell-based. The method in brief:
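Cells were seeded at 0.5–2 million per well and treated for 24 h, or for the stated times at 300 nM in the time course. Lysis was in RIPA with protease inhibitors; ~10 μg protein was run on SDS-PAGE and blotted to PVDF. Detection used fluorescent immunoblotting for EZH2, EED and SUZ12, with β-actin as loading control. Blots are representative of two biological experiments.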

For experiment [2], the target named is T1, von Hippel-Lindau disease tumor suppressor/Histone-lysine N-methyltransferase EZH2. In words: PROTAC activity at VHL/EZH2 degradation in MLLr AML cell line human EOL1 cells assessed as protein degradation at 0.5 uM measured after 24 hrs in presence of 0.05 uM MLN4924 by Western blot analysis. In kind it is cell-based. The method in brief: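 EOL-1 cells were pre-treated for 2 h with MLN4924 (0.05 μM), EPZ-6438 (5 μM) or VHL-1 (5 μM), then given 0.5 μM degrader for 24 h. EZH2 was assessed by Western blot against β-actin. Blots are representative of two biological experiments.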

Calls of active or inactive are those of the source. The rule behind the calls is not given here.

T1 sequence (P40337 whole entry, looked up): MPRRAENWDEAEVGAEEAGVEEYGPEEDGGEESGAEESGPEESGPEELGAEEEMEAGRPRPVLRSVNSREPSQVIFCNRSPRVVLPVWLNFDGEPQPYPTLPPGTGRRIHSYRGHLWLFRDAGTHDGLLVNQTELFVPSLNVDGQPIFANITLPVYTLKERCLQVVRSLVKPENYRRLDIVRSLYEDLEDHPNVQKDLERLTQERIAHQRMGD
T1 sequence (Q15910 whole entry, looked up): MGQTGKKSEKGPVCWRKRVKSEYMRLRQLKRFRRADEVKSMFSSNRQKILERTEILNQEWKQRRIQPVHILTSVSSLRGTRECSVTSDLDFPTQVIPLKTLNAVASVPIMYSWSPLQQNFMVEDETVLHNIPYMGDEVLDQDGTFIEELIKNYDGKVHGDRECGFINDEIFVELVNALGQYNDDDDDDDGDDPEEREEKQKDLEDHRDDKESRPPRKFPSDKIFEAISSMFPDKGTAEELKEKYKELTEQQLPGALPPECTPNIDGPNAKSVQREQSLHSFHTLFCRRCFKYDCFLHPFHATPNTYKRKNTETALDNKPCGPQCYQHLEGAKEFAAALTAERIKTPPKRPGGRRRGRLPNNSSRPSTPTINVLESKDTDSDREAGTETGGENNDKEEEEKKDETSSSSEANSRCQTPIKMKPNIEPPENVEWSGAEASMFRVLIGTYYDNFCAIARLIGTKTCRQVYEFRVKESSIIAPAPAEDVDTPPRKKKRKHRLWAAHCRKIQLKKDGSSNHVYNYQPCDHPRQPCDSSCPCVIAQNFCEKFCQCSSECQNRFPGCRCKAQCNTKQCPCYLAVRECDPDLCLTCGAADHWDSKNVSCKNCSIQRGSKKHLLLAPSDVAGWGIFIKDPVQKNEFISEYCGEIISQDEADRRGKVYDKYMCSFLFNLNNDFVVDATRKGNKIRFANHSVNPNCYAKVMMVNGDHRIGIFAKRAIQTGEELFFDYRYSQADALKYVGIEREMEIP

Broadly, the IC50 is the concentration that gives 50% inhibition. With `CCN(c1cc(-c2ccc(CN3CCN(CCC(=O)NCCCCCCCCCCC(=O)N[C@H](C(=O)N4C[C@H](O)C[C@H]4C(=O)NCc4ccc(-c5scnc5C)cc4)C(C)(C)C)CC3)cc2)cc(C(=O)NCc2c(C)cc(C)[nH]c2=O)c1C)C1CCOCC1`, the IC50 in the experiment on MDA-MB-468 stood at 450 nM. In addition, in experiment [1], the outcome was Active. For the same compound, the outcome in experiment [2] was inactive.

The record behind these values is ChEMBL document CHEMBL5543089, “Discovery of a novel, highly potent EZH2 PROTAC degrader for targeting non-canonical oncogenic functions of EZH2” (Eur J Med Chem, 2024).
